Screens (PubChem BioAssay)
SR-BI uptake up – activators of SR-BI mediated HDL lipid uptake. CHO ldlA[mSR-BI] cells, DiI-HDL uptake fluorescence, 3 h; 100 = double the neutral-control signal. activation, % at 12.5 µM. 320,000 tested, 0.096% active;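 active = mean replicate activation of at least 60% and every replicate at or above 60%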;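 also: 0% = median plate neutral-control signal and 100% = twice that signal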
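material = CHO ldlA[mSR-BI] cells | medium = Ham's F12 with 0.5% BSA, HEPES 25 mM, pH 7.4 | reagent = fluorescent DiI-HDL, 10 µg/mL final | compound dosing = single-point compound dose | incubation = 3 h, 37 °C | measured by = bottom-read fluorescence, 550/595 nm | measure = HDL uptake via cellular fluorescence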
SR-BI HDL uptake – inhibitors of mouse SR-BI mediated HDL lipid uptake; inhibition, % at 12.5 µM; ldlA[mSR-BI] CHO cells, DiI-HDL uptake fluorescence, 3 h; 320,000 tested, 0.96% active;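 active = mean replicate inhibition of at least 70% and a set share of replicates each scoring 70 or more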;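 also: 0% = median of neutral control wells and 100% = median of positive control wells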
HGIII-sPLA2 inh – Blocks human group III sPLA2 activity. Q9NZ20. QFRET BODIPY PC-A2 liposome hydrolysis, fluorescence. inhibition, % at 12.2 µM. 370,000 tested, 0.56% active;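 active = inhibition above mean plus 3 SD of compounds lying within the high and low control bounds, cut at about 19% in these data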;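 also: 0% = median of test compound wells and 100% = no enzyme DMSO wells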
Target sequence (Q9NZ20 whole entry, looked up): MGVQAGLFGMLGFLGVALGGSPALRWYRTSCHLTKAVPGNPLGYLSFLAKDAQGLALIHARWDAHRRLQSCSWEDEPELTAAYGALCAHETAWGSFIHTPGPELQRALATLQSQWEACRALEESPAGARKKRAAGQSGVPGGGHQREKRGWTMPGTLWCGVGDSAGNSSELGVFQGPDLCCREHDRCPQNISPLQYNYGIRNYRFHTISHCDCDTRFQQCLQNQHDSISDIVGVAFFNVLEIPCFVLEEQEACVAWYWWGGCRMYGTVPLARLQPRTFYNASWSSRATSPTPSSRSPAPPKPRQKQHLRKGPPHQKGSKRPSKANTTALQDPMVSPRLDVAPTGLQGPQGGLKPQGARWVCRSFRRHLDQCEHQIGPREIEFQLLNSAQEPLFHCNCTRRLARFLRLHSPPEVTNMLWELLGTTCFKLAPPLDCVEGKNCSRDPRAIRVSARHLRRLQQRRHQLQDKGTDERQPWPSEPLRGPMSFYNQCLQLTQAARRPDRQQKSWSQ
ARNT TACC3 PPI – disruptors of human ARNT/TACC3 interaction; Q9Y6A5; AlphaScreen His-ARNT PAS-B/GST-TACC3 binding, luminescence; TACC3 fragment carries E629A point mutation; inhibition, % at 9.99 µM; 390,000 tested, 0.66% active; AID 623870;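 active = mean inhibition of replicates at least 50% and at least half of replicates each reaching 50%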;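 also: 0% = complete ARNT plus TACC3 wells and 100% = ARNT alone without TACC3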
NSD2 inh – NSD2 (human) methyltransferase inhibition. O96028. NSD2 peptide methylation, AlphaScreen, 120 min. inhibition, % at 12.5 µM. 310,000 tested, 0.54% active; in the data active = inhibition above about 50%
Xi reactivation – reactivates the inactive X chromosome in mouse fibroblasts. XiGFP mouse fibroblasts, % GFP-positive cells imaging, 3 d; cells co-treated with 5-aza-dC sensitizer; scaled so ellipticine positive control = 100%. activation, % at 7.58 µM. 360,000 tested, 0.055% active;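 active = mean normalized replicate activation at least 10% and every replicate at or above 10%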;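 also: 0% = median of on-plate neutral control wells and 100% = ellipticine 6 µM median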
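Assay system – SV40-immortalized XiGFP fibroblast cells, line 68-5-11 · Buffer or medium – DMEM supplemented with 5-aza-dC as sensitizing agent · Dosing – one concentration, pinned · Benchmarks – positive control ellipticine, 6 µM final · Times – 3 days compound exposure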
* = called active by the depositor; x = no result shown; + = active, no number. A selection: hits, their analogues and other compounds. The true share with any hit is near 2%.

SMILES	SR-BI uptake up	SR-BI HDL uptake	HGIII-sPLA2 inh	ARNT TACC3 PPI	NSD2 inh	Xi reactivation
COc1ccc(/C=N/NC(=O)c2cccc(NC(=O)c3ccccc3Cl)c2)cc1	-22	22	3	x	0	0
COc1ccc(-n2nc3c(c2NC(=O)c2ccc(S(=O)(=O)N4CCOCC4)cc2)CS(=O)C3)cc1 (centres undefined)	68*	-68	-4	x	1	0
CN(C)S(=O)(=O)c1cccc(C(=O)Nc2cc(Cl)cc(Cl)c2)c1	-73	73*	-47	-20	-3	x
Cc1[nH]n(-c2ccccc2)c(=O)c1/C=N/n1c(C)nc2ccccc2c1=O	-1	1	2	31*	-2	x
O=C(N[C@H]1CC[C@H](CCn2cc(C3CC3)nn2)O[C@@H]1CO)c1cccnc1	x	x	x	-23	x	1
CC(=O)Nc1ccc2c(c1)C(=O)c1ccccc1C2=O	-26	26	-4	2	3	x
Cc1ccc(NC(=O)/C=C/c2ccc([N+](=O)[O-])s2)c(C)c1	-28	28	4	-1	0	37*
Cn1c(=O)c(NCCO)c2c3c(cccc31)C(=O)c1ccccc1-2	1	-1	-438	x	-11	x
Cc1ccccc1NC(=O)OCc1ccccc1	-5	5	4	4	-3	0
CCN(CC)c1ccc(/C=C2\CCC(/C=N/NC(=O)c3ccc(=O)n(C)c3)=C2N2CCOCC2)cc1	-100	100*	3	x	0	0
Cc1nnc(N2C(=O)c3cccc4c([N+](=O)[O-])ccc(c34)C2=O)s1	6	-6	4	-20	30	27*
CCN(CC)c1ccc(NC(=O)CSc2nc3ccccc3c(=O)n2-c2cc(S(=O)(=O)N(C)C)ccc2C)cc1	-49	49	2	2	0	0
CCCCNc1c(-c2ccc(-c3ccc(OC)cc3)c(OC)c2)nc2ccccn12	-87	87*	11	22	x	0
O=C(CN1C(=O)NC2(CCCC2)C1=O)Nc1cc(Cl)ccc1N1CCCC1	-10	10	-6	x	1	0
c1ccc(CNCCN2CCNCC2)nc1	17	-17	-5	66*	-2	x
Cc1ccccc1NC(=O)NNC(=O)c1ccc2ccccc2c1	19	-19	1	-2	0	0
CCOc1ccccc1NC(=O)c1cc(-c2cc(OC)c(OC)c(OC)c2)nc2ccccc12	-72	72*	-14	x	-8	0
Cc1c(C(=O)NN)[nH]c2ccc([N+](=O)[O-])cc12	x	x	-1	x	-1	0
CC(=NNC(=O)c1ccccc1N)c1ccccc1O	x	x	x	x	1	x
CN(C)c1ccc(/C=N/NC(=O)c2ccc(CN3CCOCC3)cc2)cc1Br	-84	84*	2	x	3	0
CCOc1ccc(NC(=O)CSc2nc3[nH]ncc3c(=O)n2-c2ccccc2OC)cc1	-53	53	-8	6	0	1
COc1ccccc1NC(=O)N(C)C[C@@H]1Oc2ncc(C#CC(C)C)cc2C(=O)N([C@@H](C)CO)C[C@@H]1C	x	x	x	2	x	-1
Cc1cc(C)cc(NC(=S)N=Nc2c(O)n(C)c3ccc(S(=O)(=O)N4CCOCC4)cc23)c1	-87	87*	4	2	5	0
Cc1ccc(-c2cc(C(=O)Nc3c(C)n(C)n(-c4ccccc4)c3=O)c3ccccc3n2)cc1	-74	74*	15	2	8	0
CCOc1ccc(-n2cccc2C=O)cc1	18	-18	-9	x	1	0
SMILES	SR-BI uptake up	SR-BI HDL uptake	HGIII-sPLA2 inh	ARNT TACC3 PPI	NSD2 inh	Xi reactivation
O=C1C=C(NCCc2cc(Br)c(O)c(Br)c2)C(=O)c2ncccc21	-21	21	-8	64*	137*	0
O=C(Nc1ccccc1)N1CCCCN2[C@H](CO)[C@@H](c3ccc(C#CC4CC4)cc3)[C@@H]2C1	x	x	x	+	x	0
Cc1ccc(C)c(NC(=O)CSc2cccc3cccnc23)c1	x	x	-6	-9	0	0
C=CCCC(=O)Nc1nc(C)c(-c2csc(Nc3ccccc3OC)n2)s1	-71	71*	-4	1	x	0
CCOC(=O)/C=C/c1ccc2c(c1)S(=O)(=O)N(c1cccc(OC)c1)[C@H]2CC(=O)OCC	-83	83*	-12	-3	x	0
Oc1ccc(NC(=S)N=Nc2c(O)[nH]c3ccccc23)cc1	-41	41	-2	67*	20	0
O=S(=O)(c1ccccc1S(=O)(=O)N1CCCCC1)N1CCCCC1	-14	14	x	1	-5	x
CCOc1ccc(C(C)=O)cc1CSc1nnc(-c2ccoc2C)n1N	x	71*	-2	-4	-1	x
CO[C@@H]1CN(C)C(=O)c2cc(NC(=O)C3CCOCC3)ccc2OC[C@H](C)N(C(=O)c2ccccc2)C[C@@H]1C	x	x	x	x	x	0
O=C1NCCCC1C(=O)N/N=C/c1cc([N+](=O)[O-])ccc1O (centres undefined)	17	-17	-2	70*	-25	x
CC(C)OCCCN1CC(=O)N2C(c3cccc([N+](=O)[O-])c3)c3[nH]c4ccccc4c3C[C@H]2C1=O (some centres undefined)	-81	81*	-25	15	3	0
COc1ccc(NC(=O)c2cc(-c3ccncc3)nc3ccc(Br)cc23)cc1OC	-83	83*	1	4	-3	0
CCOC(=O)C1=C(O)/C(=C/c2cc(OC)c(O)c(OC)c2)SC1=Nc1ccc(OC)cc1	-86	86*	-10	x	-4	15*
Nc1ccccc1N=Nc1ccccc1N	5	-5	10	22	x	0
COc1ccc(OC)c(Nc2nnc(C)c(=O)[nH]2)c1	x	x	4	x	-2	0
COc1ccc2c3c(n(C)c2c1)[C@H](CO)N(C(=O)CN(C)C)CC31CN(C(=O)NC(C)C)C1	x	x	x	x	x	0
CCN1C(=O)/C(=C2/C(=O)N3c4c(cc(OC(C)=O)cc42)C(C)=CC3(C)C)SC1=S	-86	86*	2	-1	3	0
Cc1ccc(NC(=O)/C=C/c2ccc(S(=O)(=O)N3CCOCC3)cc2)cc1S(=O)(=O)N(C)C	-86	86*	-19	13	-1	0
Cn1c(=O)c2c(nc(Sc3ncnn3CC(=O)N3CCOCC3)n2C)n(C)c1=O	-6	6	0	2	x	1
O=C(Nc1ccc(Cl)cc1)[C@@H]1[C@@H]2C(=O)N(c3cccc(F)c3)C(=O)[C@@H]2[C@H]2C=CC=NN21	-16	16	-8	6	1	0
